Assay results: ChEMBL document CHEMBL4622915, “Design and synthesis of C-12 dithiocarbamate andrographolide analogues as an anticancer agent” (Bioorg Med Chem Lett, 2020)
pIC50: −log10 of the molar value.

Assays:
Type in all cases: functional, cell-based
HT-29 = assay: Anticancer activity against human HT-29 cells assessed as reduction in cell viability measured after 72 hrs by SRB assay; details: HT-29, 72 h
Method in brief: (§1)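 Adherent cells seeded at 10^4 cells/well and exposed 72 h to compound at 0.1–50 μM, dissolved in DMSO (less than 0.05%). Ellipticine served as positive control. Afterwards cells washed, fixed with TCA, stained with 0.4% SRB in 1% acetic acid. Bound dye extracted and OD read at 515 nm; IC50 derived.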

MCF7 = assay: Anticancer activity against human MCF7 cells assessed as reduction in cell viability measured after 72 hrs by SRB assay; details: MCF7, 72 h; method in brief: as §1
[1] = Anticancer activity against human KKU055 cells assessed as reduction in cell viability measured after 72 hrs by SRB assay; method in brief: as §1
A549 = assay: Anticancer activity against human A549 cells assessed as reduction in cell viability measured after 72 hrs by SRB assay; details: A549, 72 h; method in brief: as §1
HuCC-A1 = assay: Anticancer activity against human HuCCa1 cells assessed as reduction in cell viability measured after 72 hrs by SRB assay; details: HuCC-A1, 72 h; method in brief: as §1
P388 = assay: Anticancer activity against mouse P388 cells assessed as reduction in cell viability measured after 48 hrs by SRB assay; details: P388, 48 h
Method in brief: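 Suspension cells seeded at 10^4 cells/well and exposed 48 h to compound at 0.1–50 μM, dissolved in DMSO (less than 0.05%). Ellipticine served as positive control. Then washed, TCA-fixed, stained with 0.4% SRB in 1% acetic acid. Protein-bound dye extracted and absorbance read at 515 nm; IC50 taken.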

[2] = Anticancer activity against rat ASK cells assessed as reduction in cell viability measured after 72 hrs by SRB assay; method in brief: as §1
KB = assay: Anticancer activity against human KB cells assessed as reduction in cell viability measured after 72 hrs by SRB assay; method in brief: as §1
[3] = Anticancer activity against human KKU-M213 cells assessed as reduction in cell viability measured after 72 hrs by SRB assay; details: KKU-M213, 72 h; method in brief: as §1

| SMILES | pIC50 (HT-29) | pIC50 (MCF7) | pIC50 [1] | pIC50 (A549) | pIC50 (HuCC-A1) | pIC50 (P388) | pIC50 [2] | pIC50 (KB) | pIC50 [3] |
| --- | --- | --- | --- | --- | --- | --- | --- | --- | --- |
| C=C1CC[C@@H]2[C@](C)(COC(C)=O)[C@H](OC(C)=O)CC[C@@]2(C)[C@@H]1C/C=C1/C(=O)OC[C@H]1OC(C)=O | 4.66 | 5.10 | 5.30 | < 4.30 | 4.70 | 5.18 | 4.65 | 4.55 | 4.83 |
| C=C1CC[C@@H]2[C@](C)(COC(C)=O)[C@H](OC(C)=O)CC[C@@]2(C)[C@@H]1C[C@H](SC(=S)N1CCN(C(c2ccc(F)cc2)c2ccc(F)cc2)CC1)C1=CCOC1=O | < 4.30 | 4.62 | 4.55 | < 4.30 | < 4.30 | 4.85 | < 4.30 | 4.37 | 4.54 |
| C=C1CC[C@@H]2[C@](C)(COC(C)=O)[C@H](OC(C)=O)CC[C@@]2(C)[C@@H]1C[C@H](SC(=S)N1CCN(c2ccc(O)cc2)CC1)C1=CCOC1=O | 5.31 | 5.59 | 5.28 | 4.66 | 5.31 | 5.24 | 5.32 | 5.22 | 5.31 |
| C=C1CC[C@@H]2[C@](C)(COC(C)=O)[C@H](OC(C)=O)CC[C@@]2(C)[C@@H]1C[C@H](SC(=S)N1CCN(Cc2ccc3c(c2)OCO3)CC1)C1=CCOC1=O | 5.10 | 5.25 | 5.01 | 4.53 | 4.94 | 5.34 | 4.83 | 4.67 | 5.12 |
| C=C1CC[C@@H]2[C@](C)(COC(C)=O)[C@H](OC(C)=O)CC[C@@]2(C)[C@@H]1C[C@H](SC(=S)N1CCN(c2ccccc2OC)CC1)C1=CCOC1=O | 5.18 | 5.33 | 5.12 | 4.55 | 5.09 | 5.24 | 4.84 | 4.75 | 5.25 |
| C=C1CC[C@@H]2[C@](C)(COC(C)=O)[C@H](OC(C)=O)CC[C@@]2(C)[C@@H]1C[C@H](SC(=S)N1CCN(c2ccccc2)CC1)C1=CCOC1=O | 5.09 | 5.19 | 5.03 | 4.54 | 5.02 | 5.37 | 4.81 | 4.63 | 5.19 |
| C=C1CC[C@@H]2[C@](C)(COC(C)=O)[C@H](OC(C)=O)CC[C@@]2(C)[C@@H]1C[C@H](SC(=S)N1CCN(C(c2ccccc2)c2ccc(Cl)cc2)CC1)C1=CCOC1=O (some centres not stated) | < 4.30 | 4.66 | 4.56 | < 4.30 | < 4.30 | 4.65 | < 4.30 | < 4.30 | < 4.30 |
| C=C1CC[C@@H]2[C@](C)(COC(C)=O)[C@H](OC(C)=O)CC[C@@]2(C)[C@@H]1C[C@H](SC(=S)N1CCN(c2ccc(C)cc2)CC1)C1=CCOC1=O | 5.08 | 5.22 | 4.83 | 4.56 | 4.76 | 5.26 | 4.55 | 4.71 | 5.19 |
| C=C1CC[C@@H]2[C@](C)(COC(C)=O)[C@H](OC(C)=O)CC[C@@]2(C)[C@@H]1C[C@H](SC(=S)N1CCOCC1)C1=CCOC1=O | 5.38 | 5.53 | 5.28 | 4.83 | 5.32 | 5.24 | 5.03 | 5.22 | 5.29 |
| C=C1CC[C@@H]2[C@](C)(COC(C)=O)[C@H](OC(C)=O)CC[C@@]2(C)[C@@H]1C[C@H](SC(=S)N(Cc1ccccc1)C(C)C)C1=CCOC1=O | 5.17 | 5.43 | 5.28 | 4.65 | 5.06 | 5.39 | 4.69 | 4.61 | 5.26 |
| C=C1CC[C@@H]2[C@](C)(COC(C)=O)[C@H](OC(C)=O)CC[C@@]2(C)[C@@H]1C[C@H](SC(=S)N(C)Cc1ccccc1)C1=CCOC1=O | 5.21 | 6.23 | 5.87 | 5.16 | 5.06 | 5.66 | 5.16 | 4.60 | 5.32 |
| C=C1CC[C@@H]2[C@](C)(COC(C)=O)[C@H](OC(C)=O)CC[C@@]2(C)[C@@H]1C[C@H](SC(=S)N1CCN(C(c2ccccc2)c2ccccc2)CC1)C1=CCOC1=O | < 4.30 | 4.37 | < 4.30 | < 4.30 | < 4.30 | 4.44 | < 4.30 | < 4.30 | < 4.30 |
| C=C1CC[C@@H]2[C@](C)(COC(C)=O)[C@H](OC(C)=O)CC[C@@]2(C)[C@@H]1C[C@H](SC(=S)N1CCN(Cc2ccc(Cl)cc2)CC1)C1=CCOC1=O | 4.86 | 5.25 | 5.21 | 4.48 | 4.67 | 5.32 | 4.58 | < 4.30 | 5.17 |
| C=C1CC[C@@H]2[C@](C)(COC(C)=O)[C@H](OC(C)=O)CC[C@@]2(C)[C@@H]1C[C@H](SC(=S)N1CCN(C(=O)C2COc3ccccc3O2)CC1)C1=CCOC1=O (some centres not stated) | 5.04 | 5.41 | 5.25 | 4.63 | 4.76 | 5.47 | 4.59 | 4.64 | 5.21 |
| C=C1CC[C@@H]2[C@](C)(COC(C)=O)[C@H](OC(C)=O)CC[C@@]2(C)[C@@H]1C[C@H](SC(=S)N1CCN(c2ccccc2F)CC1)C1=CCOC1=O | 5.15 | 5.22 | 5.03 | 4.55 | 5.06 | 5.24 | 5.02 | 4.72 | 5.28 |
| C=C1CC[C@@H]2[C@](C)(COC(C)=O)[C@H](OC(C)=O)CC[C@@]2(C)[C@@H]1C[C@H](SC(=S)N(C)Cc1ccc(F)cc1)C1=CCOC1=O | 5.21 | 6.17 | 5.52 | 4.93 | 5.11 | 5.44 | 4.77 | 4.59 | 5.29 |
| C=C1CC[C@@H]2[C@](C)(COC(C)=O)[C@H](OC(C)=O)CC[C@@]2(C)[C@@H]1C[C@H](SC(=S)N1CCN(c2ncccn2)CC1)C1=CCOC1=O | 5.34 | 6.08 | 5.28 | 4.75 | 5.24 | 5.37 | 5.14 | 5.16 | 5.28 |
| C=C1CC[C@@H]2[C@](C)(COC(C)=O)[C@H](OC(C)=O)CC[C@@]2(C)[C@@H]1C[C@H](SC(=S)N(CC)Cc1ccncc1)C1=CCOC1=O | 5.37 | 5.61 | 5.39 | 5.03 | 5.15 | 5.23 | 4.74 | 4.77 | 5.25 |
